Published values from different studies.
Protocols differ between the studies behind these lines.
Target: Serine/threonine-protein kinase MARK1 (MARK1, Homo sapiens, UniProt Q9P0L2)
Read-out: enzyme activity
Action: inhibitor

`NS(=O)(=O)c1ccc(CNc2ccnc(Nc3cccc(NC(=O)N4CCCC4)c3)n2)cc1` has a remaining activity of 104% (radiometric; 1 µM).
`Cn1c(=O)n(-c2ccc(C(C)(C)C#N)cc2)c2c3cc(-c4cnc5ccccc5c4)ccc3ncc21` gave a remaining activity of 97% (10 µM).
With `O=C(Nc1cnn(-c2csc(C(=O)NC3COC3)c2)c1)Nc1c(F)cccc1Cl` the remaining activity was 108% (5 µM).
`CC(C)(O)[C@H]1CC[C@H](Nc2ccc3ncc(-c4cccc(C(F)(F)F)c4)n3n2)CC1` has a remaining activity of 102% (1 µM).
`O=C(NCCCNc1nc(Nc2cccc(NC(=O)N3CCCC3)c2)ncc1Br)C1CCC1` gave a remaining activity of -6% (radiometric; 1 µM).
The remaining activity of `CCCOc1ccc(OC)c(F)c1C(=O)c1ccc(C(=O)N[C@@H]2CNC[C@H]2NC(=O)c2ccc3[nH]ncc3c2)cc1` is reported as 21% (10 µM).
`O=C(Nc1cnn(-c2csc(C(=O)NC3COC3)c2)c1)Nc1ccccc1Cl` gave a remaining activity of 96.3% (5 µM).
The remaining activity of `CCN(CC)c1ccc(C2=NNC(=O)CC2C)cc1[N+](=O)[O-]` (stereo not shown) is reported as 102% (10 µM).
`Cc1ccc(C(=O)Nc2ccc(CN3CCN(C)CC3)c(C(F)(F)F)c2)cc1C#Cc1cnc2cccnn12` gave a remaining activity of 100% (23.5 nM).
`Cc1cnc(NC2CCOCC2)nc1-n1cnc(C(=O)NC(CN)c2cc(F)cc(Cl)c2)c1` (stereo not shown) has a remaining activity of 43% (radiometric; 1 µM).
The remaining activity of `Oc1cccc(-c2nc(N3CCOCC3)c3oc4ncccc4c3n2)c1` is reported as 91% (10 µM).
The remaining activity of `Cc1nn(CC(F)(F)F)cc1Nc1nccc(NCCc2cnc[nH]2)n1` is reported as 109% (radiometric; 1 µM).
`CC(C)(C)c1nc(-c2cccc(NS(=O)(=O)c3c(F)cccc3F)c2F)c(-c2ccnc(N)n2)s1` gave a remaining activity of 90% (radiometric; 1 µM).
With `NS(=O)(=O)c1ccc(CNc2nc(Nc3cccc(CN4CCOCC4)c3)ncc2C2CC2)cc1` the remaining activity was 100% (radiometric; 1 µM).
`COc1cc(Cl)c(C(=O)N[C@@H](CN[C@H]2CC[C@@H](N)CC2)Cc2ccc(C#N)cc2)cc1-c1ccc(CN[C@H](C)c2ccc(C)cc2)o1` gave a remaining activity of 148% (1 µM).
For `NS(=O)(=O)c1ccc(CNc2nc(Nc3cccc(CN4CCOCC4)c3)ncc2Br)cc1`, the remaining activity was 66% (radiometric; 1 µM).
`COc1cc(Nc2cnc(C#N)c(O[C@H](C)CN(C)C)n2)ncc1-c1cnn(C)c1` gave a remaining activity of 80% (radiometric; 10 µM).
With `c1cc(CN2CCOCC2)cc(Nc2ncc(C3CC3)c(NCCc3c[nH]cn3)n2)c1` the remaining activity was 1% (radiometric; 1 µM).
The remaining activity of `CC(C)(C)c1nc2c(s1)c1nc(N)ncc1c1ccc(NS(=O)(=O)c3c(F)cccc3F)c(F)c12` is reported as 90% (radiometric; 1 µM).
